# Test results taken from BindingDB's records for doi:10.1021/jm020820h (2002).
# Tests used:
# [1] = Effective concentration required to inhibit HIV-1 induced cytopathicity in CEM cell culture by 50%.
# [2] = Effective concentration required to inhibit HIV-1 induced cytopathicity in MT-4 cell culture by 50%.
# [3] = target: T1, Reverse transcriptase/RNaseH (Human immunodeficiency virus 1, UniProt Q72547); assay: Effective concentration required to inhibit HIV-1 induced cytopathicity in CEM cell culture by 50%.
# In short: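 CEM cells at 4 × 10⁵/mL infected with HIV-1 or HIV-2 at ~100 CCID₅₀ per mL, mixed 1:1 with compound dilutions. Giant cell formation scored microscopically after 4 days. EC₅₀ is the concentration inhibiting virus-induced cytopathicity by 50%.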
# [4] = target: T1, Reverse transcriptase/RNaseH; assay: Effective concentration required to inhibit HIV-1 induced cytopathicity in MT-4 cell culture by 50%.
# In short: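 MT-4 cells at 3 × 10⁵/mL infected with HIV-1 or HIV-2 at ~100 CCID₅₀ per mL, mixed 1:1 with compound dilutions. Cytopathicity read by trypan blue dye exclusion after 5 days. EC₅₀ is the concentration giving 50% protection against the virus-induced loss of cell viability.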
SMILES,EC50 [1] [µM],EC50 [2] [µM],EC50 [3] [µM],EC50 [4] [µM]
Cc1cn(C2OC(CO[Si](C)(C)C(C)(C)C)C3(OS(=O)(=O)C=C3N)C2O[Si](C)(C)C(C)(C)C)c(=O)n(C)c1=O (configuration not stated),0.04,–,–,–
Cc1cn(C2OC(CO[Si](C)(C)C(C)(C)C)C3(OS(=O)(=O)C(Br)=C3N)C2O[Si](C)(C)C(C)(C)C)c(=O)[nH]c1=O (configuration not stated),0.85,0.93,–,–
CC=C1C(=N)C2(OS1(=O)=O)C(CO[Si](C)(C)C(C)(C)C)OC(n1cc(C)c(=O)[nH]c1=O)C2O[Si](C)(C)C(C)(C)C (configuration not stated),–,–,4,3.2
CC=C1C(=N)C2(OS1(=O)=O)C(CO)OC(n1cc(C)c(=O)[nH]c1=O)C2O[Si](C)(C)C(C)(C)C (configuration not stated),–,–,15,23
COC(=O)CC=C1C(=N)C2(OS1(=O)=O)C(CO[Si](C)(C)C(C)(C)C)OC(n1cc(C)c(=O)[nH]c1=O)C2O[Si](C)(C)C(C)(C)C (configuration not stated),–,–,3,3.7
Cc1cn(C2OC(CO[Si](C)(C)C(C)(C)C)C3(OS(=O)(=O)C(=CCCO)C3=N)C2O[Si](C)(C)C(C)(C)C)c(=O)n(C)c1=O (configuration not stated),–,–,2.8,5.9
CC1=C(N)C2(OS1(=O)=O)C(CO[Si](C)(C)C(C)(C)C)OC(n1cc(C)c(=O)n(C)c1=O)C2O[Si](C)(C)C(C)(C)C (configuration not stated),2.2,0.25,–,–
Cc1cn(C2OC(CO[Si](C)(C)C(C)(C)C)C3(OS(=O)(=O)C(c4ccsc4)=C3N)C2O[Si](C)(C)C(C)(C)C)c(=O)n(C)c1=O (configuration not stated),–,2.3,–,–
Cc1cn(C2OC(CO[Si](C)(C)C(C)(C)C)C3(OS(=O)(=O)C(I)=C3N)C2O[Si](C)(C)C(C)(C)C)c(=O)n(C)c1=O (configuration not stated),–,0.11,–,–
Cc1cn(C2OC(CO[Si](C)(C)C(C)(C)C)C3(OS(=O)(=O)C(c4ccccc4)=C3N)C2O[Si](C)(C)C(C)(C)C)c(=O)n(C)c1=O (configuration not stated),–,1.7,–,–
CCOC(=O)CC=C1C(=N)C2(OS1(=O)=O)C(CO[Si](C)(C)C(C)(C)C)OC(n1cc(C)c(=O)[nH]c1=O)C2O[Si](C)(C)C(C)(C)C (configuration not stated),–,–,3.5,10
Cc1cn(C2OC(CO[Si](C)(C)C(C)(C)C)C3(OS(=O)(=O)C(c4ccccc4)=C3N)C2O[Si](C)(C)C(C)(C)C)c(=O)[nH]c1=O (configuration not stated),2.5,6.7,–,–
COC(=O)CC=C1C(=N)C2(OS1(=O)=O)C(CO[Si](C)(C)C(C)(C)C)OC(n1cc(C)c(=O)n(C)c1=O)C2O[Si](C)(C)C(C)(C)C (configuration not stated),–,–,0.98,2.9
CNC1=C(C)S(=O)(=O)OC12C(CO[Si](C)(C)C(C)(C)C)OC(n1cc(C)c(=O)n(C)c1=O)C2O[Si](C)(C)C(C)(C)C (configuration not stated),> 100,> 250,–,–
"Cc1cn([C@@H]2O[C@H](CO[Si](C)(C)C(C)(C)C)[C@@]3(OS(=O)(=O)C(=CCCO)C3=N)[C@H]2O[Si](C)(C)C(C)(C)C)c(=O)[nH]c1=O [1-[(5R,6R,8R,9R)-4-amino-9-(tert-butyl-dimethyl-silanyloxy)-6-(tert-butyl-dimethyl-silanyloxymethyl)-3-(3-hydroxy-propenyl)-2,2-dioxo-1,7-dioxa-2lambda*6*-thia-spiro[4.4]non-3-en-8-yl]-5-methyl-1H-pyrimidine-2,4-dione]",–,–,–,6.6
"Cc1cn([C@@H]2O[C@H](CO[Si](C)(C)C(C)(C)C)[C@@]3(OS(=O)(=O)C(I)=C3N)[C@H]2O[Si](C)(C)C(C)(C)C)c(=O)[nH]c1=O [1-[(5R,6R,8R,9R)-4-amino-9-(tert-butyl-dimethyl-silanyloxy)-6-(tert-butyl-dimethyl-silanyloxymethyl)-3-iodo-2,2-dioxo-1,7-dioxa-2lambda*6*-thia-spiro[4.4]non-3-en-8-yl]-5-methyl-1H-pyrimidine-2,4-dione]",0.06,0.12,–,–
